The source of these data is ChEMBL document CHEMBL4602735, “Discovery of (1H-Pyrazolo[3,4-c]pyridin-5-yl)sulfonamide Analogues as Hepatitis B Virus Capsid Assembly Modulators by Conformation Constraint” (J Med Chem, 2020).

Calls of active or inactive are those of the source. No cut-off for these calls is given here.

The test system of data set [1] is Hepatitis B virus. The experiment in a line: Antiviral activity against HBV infected in human HepG2.2.15 cells. In kind it is functional, organism-based. Conditions: HepG2 2.2.15.
The nature of data set [2]: Solubility in water at 1 mg at 25 degC by HPLC analysis. In kind it is physicochemical. The method, boiled down: (§1)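 Solubility determined in water or 0.067 M phosphate buffer at pH 5.8, 6.8 and 7.4. Values are reported in mg/mL; ND means below the detection limit.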
A short description of data set [3]: Stability in pH 7.4 buffer assessed as compound hydrolysis level after 2 hrs at 37 degC by HPLC analysis. The format is physicochemical. The following applies: pH 7.4, 2 h. In short, it runs like this: (§2)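 Prodrug incubated in buffer (0.1 M HCl, pH 5.8, 6.8 or 7.4) at 37 °C; percent of compound remaining determined by HPLC; remaining percentage reported after 3 h, stability meaning no hydrolysis after 2 h.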

A short description of data set [4]: Solubility in pH 6.8 phosphate buffer at 1 mg at 25 degC by HPLC analysis. The format is physicochemical. Conditions: BLD = below limit of detection. The method, boiled down:
as §1

Data set [5] is described as follows: Solubility in pH 5.8 phosphate buffer at 1 mg at 25 degC by HPLC analysis. The format is physicochemical. The method, boiled down: as §1
A short description of data set [6]: Half life in mouse plasma by HPLC analysis. The format is ADME, cell-free. In short, it runs like this:
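Prodrug incubated in plasma at 37 °C, with percent remaining determined by HPLC to derive half-life.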

Data set [7] in a line: Stability in pH 6.8 buffer assessed as compound remaining level at 37 degC by HPLC analysis. The format is physicochemical. The method, boiled down: as §2
A short description of data set [8]: Stability in 0.1M HCl solution assessed as compound remaining level at 37 degC by HPLC analysis. In kind it is physicochemical. Conditions: buffer. In short, it runs like this:
as §2

In data set [9] the test system is Hepatitis B virus. The experiment in a line: Inhibition of HBsAg secretion in HBV infected human HepG2.2.15 cells at 2 uM for 4 days by ELISA. In kind it is functional, organism-based. The following applies: HepG2 2.2.15. The method, boiled down:
(§3)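 HepAD38 or HepG2.2.15 cells were treated at 2 µM for 4 days, with medium replaced every 2 days. Intracellular and extracellular DNA and RNA were quantified by qPCR or qRT-PCR, and HBeAg and HBsAg by ELISA. Results were compared with DMSO vehicle as mean ± SD, using a two-tailed t-test.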
(An ELISA detects its analyte on a solid surface through an enzyme-linked reagent.)

Data set [10] has as its system Hepatitis B virus. The experiment in a line: Antiviral activity against HBV infected in human HepG2.2.15 cells assessed as inhibition of intracellular viral DNA accumulation at 2 uM for 4 days by qPCR or qRT-PCR relative to control. Conditions: HepG2 2.2.15. The format is functional, organism-based. In short, it runs like this:
as §3
(In general: Quantitative PCR measures a nucleic acid by following its amplification.)

Data set [11] relates to Hepatitis B virus. The experiment in a line: Antiviral activity against HBV infected in human HepAD38 cells assessed as inhibition of intracellular viral DNA accumulation at 2 uM for 4 days by qPCR or qRT-PCR relative to control. In kind it is functional, organism-based. In short, it runs like this: as §3
Data set [12] has as its system Hepatitis B virus. The experiment in a line: Antiviral activity against HBV infected in human HepAD38 cells assessed as inhibition of intracellular viral RNA accumulation at 2 uM for 4 days by qPCR or qRT-PCR relative to control. The format is functional, organism-based. The method, boiled down: as §3
For data set [13], the system named is Hepatitis B virus. Kind of data set: Inhibition of HBsAg secretion in HBV infected human HepAD38 cells at 2 uM for 4 days by ELISA. In kind it is functional, organism-based. The method, boiled down: as §3
The test system of data set [14] is Hepatitis B virus. The experiment in a line: Antiviral activity against HBV infected in human HepAD38 cells. In kind it is functional, organism-based.
Data set [15] concerns Hepatitis B virus. Kind of data set: Antiviral activity against HBV infected in […] cells. The format is functional, organism-based.

In general, EC50 refers to the concentration giving half of the maximal effect. `COC(=O)C1=C(C)NC(c2ncc(F)cc2F)=N[C@H]1c1ccc(F)cc1Cl`: in the data set on Hepatitis B virus [1], the EC50 was 53 nM.

One may read the solubility as the concentration that dissolves in the medium under given conditions. Low readings indicate little dissolved substance, high ones much dissolved substance. In general, half-life refers to how long it takes for the measured level to halve. Lower therefore signals rapid decline. `Cc1cc(Nc2nn(C3CC3)c3cnc(S(=O)(=O)N4CCC(OC(=O)CN(C)C)CC4)cc23)ccc1F.O=C(O)C(F)(F)F`: the values for the solubility in data set [2], in data set [4] and in data set [5] were 1510 µg/mL, “Bld” and 290 µg/mL, respectively. Moreover, the Stability entry is reported as “Stable” in [3], “Unstable” in data set [7] and “Stable” in [8]. This compound came in with a half-life in data set [6] of 47.2 min.

As for `COc1ccccc1/C(Br)=C(\NC(=O)c1ccc([N+](=O)[O-])cc1)C(=O)N1CCCCC1`, the inhibition entry in the data set with Hepatitis B virus [9] and in the data set on Hepatitis B virus [13] was “inactive” each time. In addition, the inhibition entry in the data set with Hepatitis B virus [10], in the data set with Hepatitis B virus [11] and in the data set with Hepatitis B virus [12] was “Active” throughout. The compound further had an EC50 in the data set with Hepatitis B virus [14] of 130 nM.

On to `CCC(C)NS(=O)(=O)c1ccc(F)c(C(=O)Nc2ccc(F)c(F)c2)c1` (stereo not given), for which the EC50 with Hepatitis B virus [15] is 300 nM.
